# Assay results taken from ChEMBL document CHEMBL1148652, “Design of potent, orally available antagonists of the transient receptor potential vanilloid 1. Structure-activity relationships of 2-piperazin-1-yl-1H-benzimidazoles” (J Med Chem, 2006).
# Activity calls are given as the source filed them. The rule behind the calls is not given here.
# Tests used:
# [1] = Volume of distribution in Sprague-Dawley rat at 1 mg/kg, iv; assay type: ADME, organism-based; design: dose 1 mg/kg, route intravenous; settings: in vivo, read-out: Vdss
# [2] = biological target: Transient receptor potential cation channel subfamily V member 1 (Rattus norvegicus) (UniProt O35433); experiment: Antinociceptive activity in Sprague-Dawley rat assessed as reversal of CFA-induced thermal hyperalgesia; assay type: functional
# How it was run: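 Thermal hyperalgesia induced in rats by complete Freund's adjuvant; reversal assessed after oral dosing at 30 mg/kg.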
# [3] = biological target: T1, Transient receptor potential cation channel subfamily V member 1 (Rattus norvegicus, UniProt O35433); experiment: Antagonist activity against acid-induced 45calcium ion uptake in CHO cells expressing rat TRPV1 at pH5; assay type: functional, cell-based
# How it was run: (§1)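 CHO cells recombinantly expressing rat TRPV1; inhibition of 45Ca2+ uptake triggered by capsaicin or by acid, pH 5. Functional IC50 in nM, averaged over at least two independent experiments, each with three replicates per concentration.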
# [4] = Elimination half life in Sprague-Dawley rat at 1 mg/kg, iv; assay type: ADME, organism-based; design: dose 1 mg/kg, route intravenous; settings: in vivo
# [5] = Oral bioavailability in Sprague-Dawley rat; assay type: ADME, organism-based; settings: in vivo
# [6] = Tmax in Sprague-Dawley rat at 5 mg/kg, po; assay type: ADME, organism-based; design: dose 5 mg/kg, route oral; settings: in vivo
# [7] = Clearance in Sprague-Dawley rat at 1 mg/kg, iv; assay type: ADME, organism-based; design: dose 1 mg/kg, route intravenous; settings: in vivo
# [8] = biological target: T1, Transient receptor potential cation channel subfamily V member 1; experiment: Antagonist activity against capsaicin-induced 45calcium ion uptake in CHO cells expressing rat TRPV1; assay type: functional, cell-based; how it was run: as §1
# [9] = Cmax in Sprague-Dawley rat at 5 mg/kg, po; assay type: ADME, organism-based; design: dose 5 mg/kg, route oral; settings: in vivo
# [10] = biological target: Transient receptor potential cation channel subfamily V member 1 (Rattus norvegicus) (UniProt O35433); experiment: Antinociceptive activity in po dosed Sprague-Dawley rat assessed as ability to block capsaicin-induced paw flinching; assay type: functional, organism-based
# How it was run: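 Rats dosed orally, then challenged with intraplantar capsaicin (0.5 µg/[…] per paw) to provoke flinching. Eight animals per group; ED50 taken from dose-response.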
# T1 sequence (O35433 whole entry): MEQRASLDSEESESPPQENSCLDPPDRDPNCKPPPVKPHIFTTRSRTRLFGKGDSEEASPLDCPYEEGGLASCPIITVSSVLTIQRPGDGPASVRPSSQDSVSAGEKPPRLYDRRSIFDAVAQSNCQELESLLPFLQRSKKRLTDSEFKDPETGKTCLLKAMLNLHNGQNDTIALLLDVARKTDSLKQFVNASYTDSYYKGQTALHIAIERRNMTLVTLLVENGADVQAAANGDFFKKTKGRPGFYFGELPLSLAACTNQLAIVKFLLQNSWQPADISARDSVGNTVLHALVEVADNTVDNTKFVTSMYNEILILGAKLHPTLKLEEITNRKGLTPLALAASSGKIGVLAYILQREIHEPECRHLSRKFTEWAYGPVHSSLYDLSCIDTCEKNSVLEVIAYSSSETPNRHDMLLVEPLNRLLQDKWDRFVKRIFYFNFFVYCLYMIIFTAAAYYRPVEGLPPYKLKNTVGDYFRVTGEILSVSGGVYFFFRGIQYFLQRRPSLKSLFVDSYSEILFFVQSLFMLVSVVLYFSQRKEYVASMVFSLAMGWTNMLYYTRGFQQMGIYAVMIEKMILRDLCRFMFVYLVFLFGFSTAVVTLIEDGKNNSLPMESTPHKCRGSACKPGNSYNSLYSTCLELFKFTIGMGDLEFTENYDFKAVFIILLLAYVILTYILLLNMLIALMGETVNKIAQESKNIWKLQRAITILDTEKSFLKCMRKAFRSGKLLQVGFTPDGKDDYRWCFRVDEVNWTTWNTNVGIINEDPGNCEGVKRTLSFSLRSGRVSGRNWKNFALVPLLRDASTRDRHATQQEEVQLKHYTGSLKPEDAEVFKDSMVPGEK
# Chain of Transient receptor potential cation channel subfamily V member 1 (Rattus norvegicus) (O35433 whole entry): as above
Structure (SMILES),IC50 [3] [nM],IC50 [8] [nM],also measured
C[C@@H]1CN(c2ncc(C(O)CO)cc2Cl)CCN1c1nc2c(-c3cc(F)c(F)c(F)c3)cc(C(F)(F)F)cc2[nH]1 (mixture of isomers),0.9,0.9,Vd [1]: 1.89 L/kg; Activity [2]: Active; half-life [4]: 5.6 h; bioavailability [5]: 17%; Tmax [6]: 4 h; clearance [7]: 4.5 mL/min/kg; Cmax [9]: 617 ng/mL; ED50 [10]: 8.8 mg/kg
C[C@@H]1CN(c2ncc(C(O)c3ccccc3)cc2C(F)(F)F)CCN1c1nc2c(-c3cc(F)c(F)c(F)c3)cc(C(F)(F)F)cc2[nH]1 (stereo partly specified),3.7,2.8,
FC(F)(F)c1cc(C(F)(F)F)c2[nH]c(N3CCN(c4ncccc4C(F)(F)F)CC3)nc2c1,120,325,
FC(F)(F)c1ccc2[nH]c(N3CCN(c4cccc(C(F)(F)F)n4)CC3)nc2c1,> 40000,> 40000,
Fc1ccc(Cc2cc(C(F)(F)F)cc3[nH]c(N4CCN(c5ncccc5C(F)(F)F)CC4)nc23)cc1F,52,71,
C[C@H]1CN(c2nc3c(-c4cc(F)c(F)c(F)c4)cc(C(F)(F)F)cc3[nH]2)CCN1c1ncccc1Br,254,767,
C[C@@H]1CN(c2ncc(CO)cc2Cl)CCN1c1nc2cc(C(F)(F)F)cc(NC(=O)C3CCCCC3)c2[nH]1,1.2,1.6,
C=Cc1cnc(N2CCN(c3nc4c(-c5cc(F)c(F)c(F)c5)cc(C(F)(F)F)cc4[nH]3)[C@H](C)C2)c(Cl)c1,1.7,1.3,
Cc1cccnc1N1CCN(c2nc3ccc(C(F)(F)F)cc3[nH]2)CC1,1140,402,
